In data set [1] the test system is Mus musculus. Put plainly: Induction of radioiodine secretion from 14 days iodine-poor diet fed mouse thyroid assessed as blood [125I] level at 15 mg/kg, iv after 2 hrs pretreated with 10 ug L-thyroxine and [125-I] relative to control by McKenzie Bioassay. Type of data set: functional, Thyroid gland. In outline: (§1)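 Weanling female mice (14–16 g) fed an iodine-poor diet for 14 days, then given 10 μg L-thyroxine sc and 6–8 μCi 125I ip, with L-thyroxine (1 mg/l) in drinking water for 3 days. On day 4, cyclic nucleotides were given into the tail vein as sodium salts in aqueous solution, pH 7.4. Orbital-sinus blood was sampled at 0 and 2 h and γ-counted. Result is cpm(2 h)/cpm(0 h) × 100; mean of about six animals per dose.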

Data set [2] deals with Mus musculus. Put plainly: Induction of serum thyroxine level in Swiss mouse measured per 100 ml at 1 mg, iv after 1 hr by radioimmunoassay (reference value: 4.20 +/- 0.25 to 6.06 +/- 0.36 ug). In kind it is functional.
Data set [3] deals with Mus musculus. Put plainly: Induction of radioiodine secretion from 14 days iodine-poor diet fed mouse thyroid assessed as blood [125I] level at 6 mg/kg, iv after 2 hrs pretreated with 10 ug L-thyroxine and [125-I] relative to control by McKenzie Bioassay. Type of data set: functional, Thyroid gland. In outline:
as §1

In data set [4] the test system is Mus musculus. Put plainly: Induction of radioiodine secretion from 14 days iodine-poor diet fed mouse thyroid assessed as blood [125I] level at 30 mg/kg, iv after 2 hrs pretreated with 10 ug L-thyroxine and [125-I] relative to control by McKenzie Bioassay. Type of data set: functional, Thyroid gland. In a few lines: as §1
In data set [5] the test system is Mus musculus. Put plainly: Induction of radioiodine secretion from 14 days iodine-poor diet fed mouse thyroid assessed as blood [125I] level at 60 mg/kg, iv after 2 hrs pretreated with 10 ug L-thyroxine and [125-I] relative to control by McKenzie Bioassay. Type of data set: functional, Thyroid gland.
The nature of data set [6]: Toxicity in iv dosed mouse. In kind it is organism-based. Particulars: in vivo. In a few lines: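 Female mice (14–16 g, post-weaning) kept 14 days on an iodine-poor diet. They were then given 10 μg L-thyroxine sc and 6–8 μCi 125I ip, followed by L-thyroxine 1 mg/l in drinking water for 3 days. On day 4, cyclic nucleotides were injected into the tail vein as sodium salts in aqueous solution, pH 7.4, at 6–60 mg/kg. Deaths were recorded per dose group of about six animals.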

A short description of data set [7]: Stability of the compound assessed as hydrolysis in presence of phosphodiesterase. Type of data set: ADME.
For data set [8], the system named is Mus musculus. Put plainly: Induction of serum thyroxine level in Swiss mouse measured per 100 ml at 1 mg, iv after 2 hrs by radioimmunoassay (reference value: 4.20 +/- 0.25 to 6.06 +/- 0.36 ug). In kind it is functional.
The test system of data set [9] is Mus musculus. Put plainly: Induction of radioiodine secretion from 14 days iodine-poor diet fed mouse thyroid assessed as blood [125I] level at 45 mg/kg, iv after 2 hrs pretreated with 10 ug L-thyroxine and [125-I] relative to control by McKenzie Bioassay. Type of data set: functional, Thyroid gland. In outline:
as §1

Consider `[N-]=[N+]=Nc1nc2c(N)ncnc2n1[C@@H]1O[C@@H]2COP(=O)([O-])O[C@H]2[C@H]1O.[Na+]`, for which the Activity in data set [1] was determined as 594%; in [3] it was 227%; in [4], 633%. This compound returned a serum T4 in data set [2] of 6.19 µg/dL.
As a reminder, the LD50 is the dose expected to kill half of the subjects tested. For the compound `CCCC(=O)O[C@@H]1[C@@H]2OP(=O)([O-])OC[C@H]2O[C@H]1n1c(S)nc2c(N)ncnc21.[Na+]`, the Activity in [1] was determined as 155%; in [5] it was 190%; in data set [4], 153%. This compound gave a 50% lethal dose (LD50) in data set [6] above 200 mg/kg.
For the compound `CCCC(=O)Nc1ncnc2c1ncn2[C@@H]1O[C@@H]2COP(=O)([O-])O[C@H]2[C@H]1OC(=O)CCC.[Na+]`, the results for the Activity in data set [5] and in [4] were 245% and 136%, respectively. In [2], this compound showed a serum T4 of 5.15 µg/dL. In addition, the LD50 in [6] is above 200 mg/kg. Moreover, in data set [7], the Stability entry is given as “Stable”.
`CSc1nc2c(N)ncnc2n1[C@@H]1O[C@H](COP(=O)(O)O)[C@@H](O)[C@H]1O`: the serum T4 in data set [2] stood at 4.44 µg/dL; in [8], 4.78 µg/dL. In addition, in data set [4], the Activity stood at 112%.
Consider `CCCC(=O)O[C@@H]1[C@@H]2OP(=O)([O-])OC[C@H]2O[C@H]1n1c(SC)nc2c(N)ncnc21.[Na+]`, for which the Activity amounted to 110% in [9] and 156% in [4]. The compound also registered a median lethal dose (LD50) in data set [6] above 200 mg/kg.
Take `CCCC(=O)Nc1ncnc2c1nc(S)n2[C@@H]1O[C@@H]2COP(=O)([O-])O[C@H]2[C@H]1OC(=O)CCC.[Na+]`: the results for the Activity in [1], in data set [5] and in [4] were 154%, 238% and 177%, respectively. Further, in [2], the serum T4 amounted to 4.3 µg/dL. Besides, in data set [6], the 50% lethal dose (LD50) is above 200 mg/kg.
For `Nc1ncnc2c1nc(SCc1ccccc1)n2[C@@H]1O[C@@H]2COP(=O)([O-])O[C@H]2[C@H]1O.[Na+]`, the Activity in data set [1] was 183%; in data set [3], 135%; in data set [4], 195%.
Regarding `Nc1ncnc2c1nc(S)n2[C@@H]1O[C@@H]2COP(=O)([O-])O[C@H]2[C@H]1O.[Na+]`, the Activity in data set [3] is 136%.
With `CCCC(=O)Nc1ncnc2c1nc(SC)n2[C@@H]1O[C@@H]2COP(=O)([O-])O[C@H]2[C@H]1OC(=O)CCC.[Na+]`, the Activity in data set [1] is 150%; in [5] it was 174%; in [4], 125%. For the same compound, the LD50 in data set [6] is above 200 mg/kg.
`[Cl-].[Na+]` [SODIUM CHLORIDE]: the serum T4 in data set [2] came out at 6 µg/dL; in data set [8] it was 5.83 µg/dL.
Regarding `CCCC(=O)Nc1ncnc2c1nc(O)n2[C@@H]1O[C@@H]2COP(=O)([O-])O[C@H]2[C@H]1OC(=O)CCC.[Na+]`, the Activity in data set [1] was determined as 184%; in [5] it was 582%; in data set [4], 500%. The compound further yielded a serum T4 in data set [2] of 5.58 µg/dL. Further, the LD50 in data set [6] was above 200 mg/kg.
With `CCCC(=O)Nc1ncnc2c1nc(N)n2[C@@H]1O[C@@H]2COP(=O)([O-])O[C@H]2[C@H]1OC(=O)CCC.[Na+]`, the Activity in data set [5] was 164%; in [4], 146%. The compound also returned an LD50 in data set [6] above 200 mg/kg.
With `CCCC(=O)Nc1ncnc2c1nc(S)n2[C@@H]1O[C@@H]2COP(=O)([O-])O[C@H]2[C@H]1O.[Na+]`, the Activity in data set [1] is listed as 139%; in data set [5], 630%; in data set [4], 342%. The LD50 in data set [6] is above 200 mg/kg.
As to `Nc1ncnc2c1nc(Br)n2[C@@H]1O[C@@H]2COP(=O)([O-])O[C@H]2[C@H]1O.[Na+]`, the Activity in data set [1] was found to be 284%; in data set [5], 488%; in data set [3], 248%; in data set [4] it was 331%.
Take `CCCC(=O)Nc1ncnc2c1nc(SC)n2[C@@H]1O[C@@H]2COP(=O)([O-])O[C@H]2[C@H]1O.[Na+]`: the Activity worked out at 121% in data set [1], 533% in [5] and 204% in data set [4]. In data set [6], this compound showed a median lethal dose (LD50) above 200 mg/kg.
`Nc1ncnc2c1nc(O)n2[C@@H]1O[C@@H]2COP(=O)([O-])O[C@H]2[C@H]1O.[Na+]`: the Activity in data set [1] turned out to be 114%.
Take `CCCC(=O)Nc1ncnc2c1nc(SCc1ccccc1)n2[C@@H]1O[C@@H]2COP(=O)([O-])O[C@H]2[C@H]1OC(=O)CCC.[Na+]`: the Activity came out at 170% in data set [1], 123% in data set [5], 116% in data set [3] and 141% in data set [4].
In the case of `CSc1nc2c(N)ncnc2n1[C@@H]1O[C@@H]2COP(=O)([O-])O[C@H]2[C@H]1O.[Na+]`, the Activity in data set [1] is reported as 645%; in data set [3], 492%; in data set [4] it was 804%. For the same compound, the serum T4 in [2] worked out at 6.32 µg/dL; in data set [8] it was 6.47 µg/dL.
For the compound `CCCC(=O)Nc1ncnc2c1nc(SCc1ccccc1)n2[C@@H]1O[C@@H]2COP(=O)([O-])O[C@H]2[C@H]1O.[Na+]`, the figures for the Activity in data set [1], in data set [5] and in [4] were 146%, 197% and 122%, respectively. Moreover, the LD50 in [6] is above 200 mg/kg.
`Nc1ncnc2c1nc(N)n2[C@@H]1O[C@@H]2COP(=O)([O-])O[C@H]2[C@H]1O.[Na+]`: the Activity in [1] was 663%; in data set [9] it was 818%; in data set [3], 226%; in data set [4], 607%. Besides, in data set [2], the serum T4 turned out to be 6.84 µg/dL.

These data come from ChEMBL document CHEMBL3272186, “Synthesis of new cyclic nucleotides and their differential stimulatory effects on thyroid function in mice” (J Med Chem, 1976).
